Data taken from paper PMC6437634 (Acta Pharmaceutica Sinica. B, 2018).

Tests used:
[1] = biological target: FGFR1 kinase (Homo sapiens, UniProt P11362); experiment: ELISA kinase assay FGFR1; type: biochemical
[2] = In vitro metabolic stability, human liver microsomal intrinsic clearance; type: in vitro ADME; conditions: liver microsomes, pH 7.4
Summary of the method: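 Human liver microsomes (0.5 mg/mL) were preincubated 5 min at 37 °C with 1 μmol/L test compound in 0.1 mol/L phosphate buffer pH 7.4 with EDTA and MgCl2. NADPH started the reaction. Samples taken at 0, 5, 10 and 30 min at 37 °C were quenched with equal-volume cold acetonitrile and centrifuged. Remaining parent compound was quantified by LC–MS/MS.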

[3] = biological target: CYP3A4 (Homo sapiens, UniProt P08684); experiment: CYPs direct inhibition CYP3A4; type: in vitro ADME; conditions: liver microsomes, pH 7.4
Sequence of CYP3A4 (P08684 whole entry): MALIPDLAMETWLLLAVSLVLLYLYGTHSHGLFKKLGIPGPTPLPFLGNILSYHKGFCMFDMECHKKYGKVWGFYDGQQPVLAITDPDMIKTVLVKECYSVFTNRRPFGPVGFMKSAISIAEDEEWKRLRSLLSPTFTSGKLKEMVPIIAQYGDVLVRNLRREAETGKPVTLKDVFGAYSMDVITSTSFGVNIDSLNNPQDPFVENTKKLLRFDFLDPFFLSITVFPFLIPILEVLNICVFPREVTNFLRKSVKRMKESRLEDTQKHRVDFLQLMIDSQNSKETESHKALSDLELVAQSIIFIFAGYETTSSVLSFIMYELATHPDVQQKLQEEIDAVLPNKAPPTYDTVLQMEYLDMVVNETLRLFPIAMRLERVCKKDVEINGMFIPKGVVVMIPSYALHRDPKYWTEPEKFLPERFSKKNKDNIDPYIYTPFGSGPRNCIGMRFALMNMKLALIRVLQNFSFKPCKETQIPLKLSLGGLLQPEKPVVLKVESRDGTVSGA

[4] = tested on: CYPs; experiment: CYP time-dependent inhibition; type: in vitro ADME, human; conditions: kobs lower than 200 (10^-4/min) considered no TDI inhibition

Sequence of FGFR1 kinase (P11362 22-822): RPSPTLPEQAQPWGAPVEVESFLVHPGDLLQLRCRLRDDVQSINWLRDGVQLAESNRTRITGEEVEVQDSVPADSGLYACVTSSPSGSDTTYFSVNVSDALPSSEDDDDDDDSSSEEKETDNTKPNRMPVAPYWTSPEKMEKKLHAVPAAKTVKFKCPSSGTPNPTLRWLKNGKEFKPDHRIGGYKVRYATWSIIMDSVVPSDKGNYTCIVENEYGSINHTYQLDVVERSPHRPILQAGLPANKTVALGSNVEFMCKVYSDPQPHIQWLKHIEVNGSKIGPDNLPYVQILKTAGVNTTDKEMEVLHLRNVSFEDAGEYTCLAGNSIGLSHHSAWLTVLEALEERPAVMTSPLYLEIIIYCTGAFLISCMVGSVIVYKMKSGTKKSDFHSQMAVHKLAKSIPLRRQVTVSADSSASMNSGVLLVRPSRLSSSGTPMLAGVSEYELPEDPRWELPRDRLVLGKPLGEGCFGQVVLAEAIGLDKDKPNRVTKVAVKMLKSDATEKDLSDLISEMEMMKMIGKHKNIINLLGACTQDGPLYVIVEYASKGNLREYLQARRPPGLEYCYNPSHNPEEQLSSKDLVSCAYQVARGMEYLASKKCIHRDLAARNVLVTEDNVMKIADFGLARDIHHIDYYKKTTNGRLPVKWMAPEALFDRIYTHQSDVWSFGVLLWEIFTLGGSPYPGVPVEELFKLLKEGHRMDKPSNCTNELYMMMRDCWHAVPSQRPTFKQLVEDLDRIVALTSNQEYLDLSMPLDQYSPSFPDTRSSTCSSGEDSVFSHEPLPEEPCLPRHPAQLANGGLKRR

Row | SMILES | microsomal CLint at 1 μmol/L [2] | inhibition at 20 min, 10 μmol/L [3] | FGFR1 enzymatic inhibitory activity (in words) [1] | other results
1 | COc1cc(CCc2cnc3ccn(S(=O)(=O)c4ccccc4)c3n2)cc(OC)c1 [Compound 5, 3-(3,5-Dimethoxyphenethyl)-5-(phenylsulfonyl)-5H-pyrrolo[2,3-b]pyrazine] |  |  |  | FGFR1 inhibition ratio ([1]; at 0.1 μmol/L): about 75%
2 | COc1cc(OC)c(Cl)c(CCc2cnc3ccn(S(=O)(=O)c4ccccc4)c3n2)c1Cl [Compound 7, 3-(2,6-Dichloro-3,5-dimethoxyphenethyl)-5-(phenylsulfonyl)-5H-pyrrolo[2,3-b]pyrazine] |  |  |  | IC50 [1]: 14 nM
3 | COc1cc(CCc2cnc3ccn(S(=O)(=O)c4c[nH]cn4)c3n2)cc(OC)c1 [Compound 12, 5-((1H-Imidazol-4-yl)sulfonyl)-3-(3,5-dimethoxyphenethyl)-5H-pyrrolo[2,3-b]pyrazine] | 38 µL/min/mg | 96% |  | TDI (time-dependent inhibition), CYPs affected [4]: No inhibition
4 | COc1cc(CCc2cnc3ccn(S(=O)(=O)c4cn(C)cn4)c3n2)c(F)c(OC)c1 [Compound 32, 3-(2-Fluoro-3,5-dimethoxyphenethyl)-5-((1-methyl-1H-imidazol-4-yl)sulfonyl)-5H-pyrrolo[2,3-b]pyrazine] |  |  |  | IC50 [1]: 0.4 nM
5 | COc1cc(CCc2cnc3ccn(S(=O)(=O)c4cn(CCF)cn4)c3n2)c(F)c(OC)c1 [Compound 33, 3-(2-Fluoro-3,5-dimethoxyphenethyl)-5-((1-(2-fluoroethyl)-1H-imidazol-4-yl)sulfonyl)-5H-pyrrolo[2,3-b]pyrazine] |  |  | equipotent enzymatic activity as compound 32 | 
6 | COc1cc(OC)c(F)c(/C=C/c2cnc3ccn(S(=O)(=O)c4cn(C)cn4)c3n2)c1F [Compound 34, (E)-3-(2,6-Difluoro-3,5-dimethoxystyryl)-5-((1-methyl-1H-imidazol-4-yl)sulfonyl)-5H-pyrrolo[2,3-b]pyrazine] |  |  | equipotent enzymatic activity as compound 32 | 

Continued, in another order:

Row | microsomal CLint at 1 μmol/L [2] | inhibition at 20 min, 10 μmol/L [3] | FGFR1 enzymatic inhibitory activity (in words) [1] | SMILES | other results
7 | 212 µL/min/mg | 88% | single digit nanomolar activity | COc1cc(CCc2cnc3ccn(S(=O)(=O)c4cn(C)cn4)c3n2)cc(OC)c1 [Compound 20] | 
8 | 50 µL/min/mg | 90% | picomolar range | COc1cc(OC)c(Cl)c(CCc2cnc3ccn(S(=O)(=O)c4c[nH]cn4)c3n2)c1Cl [Compound 29] | TDI (time-dependent inhibition), CYPs affected [4]: No inhibition
9 |  |  | decreased dramatically | CCOc1cccc(CCc2cnc3ccn(S(=O)(=O)c4cn(C)cn4)c3n2)c1 [Compound 30, 3-(3-Ethoxyphenethyl)-5-((1-methyl-1H-imidazol-4-yl)sulfonyl)-5H-pyrrolo[2,3-b]pyrazine] | 
